The source of these data is ChEMBL document CHEMBL2406992, “Validation of inhibitors of an ABC transporter required to transport lipopolysaccharide to the cell surface in Escherichia coli” (2013).

Molecules are shown by their SMILES. In brackets after ≈: the same amount, converted by molar mass. Activity calls are given as the source filed them. The rule behind the calls is not given here.

In assay [1] the test system is Escherichia coli. Description: Antibacterial activity against Escherichia coli NR698 assessed as growth inhibition after 24 hrs by microdilution method. The assay is classed as functional. Conditions: NR698, 24 h. Background: Dilution methods test growth across graded concentrations, often in twofold steps.
In assay [2] the test system is Escherichia coli. Description: Antibacterial activity against Escherichia coli MC4100 assessed as growth inhibition after 24 hrs by microdilution method. The conditions noted are these: MC4100, 24 h. The assay is classed as functional.
The subject of assay [3] is Escherichia coli. The experiment in a line: Inhibition of Escherichia coli MC4100 His6-tagged LptB overexpressed in Escherichia coli BL21 (deltaDE3) assessed as inorganic phosphate release at 100 uM after 5 mins by molybdate method. In outline: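 Single-point assay. Purified His-LptB (7 μM) in 50 mM Tris-HCl pH 8.0, 500 mM NaCl, 10% glycerol was preincubated 5 min at 25 °C with 100 μM inhibitor (2% DMSO final). Started with 1 mM ATP at 25 °C and quenched in the linear range with 12% SDS. Released phosphate was read by molybdate absorbance, relative to a DMSO control.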

For assay [4], the system named is Escherichia coli. The experiment in a line: Inhibition of Escherichia coli MC4100 LptBFGC overexpressed in Escherichia coli BL21 (deltaDE3) assessed as inorganic phosphate release at 100 uM after 5 mins by molybdate method. In outline:
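Detergent-purified LptBFGC, 0.2 μM in 50 mM Tris-HCl pH 8.0, 500 mM NaCl, 10% glycerol, 0.05% DDM. Preincubated 5 min at 25 °C with 100 μM inhibitor (2% DMSO final). Reaction started with 0.5 mM ATP at 25 °C and stopped in the linear range with 12% SDS. Phosphate was measured by modified molybdate method, relative to uninhibited DMSO control.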

Assay [5] concerns Escherichia coli. Description: Inhibition of Escherichia coli MC4100 LptBFGC overexpressed in Escherichia coli BL21 (deltaDE3) assessed as inorganic phosphate release after 5 mins by molybdate method. In outline:
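LptBFGC was expressed from an LptCAB-His6 plasmid in BL21(λDE3) (50 μM IPTG, 2 h, 37 °C) and purified in DDM. Assayed at 0.2 μM in 50 mM Tris-HCl pH 8.0, 500 mM NaCl, 10% glycerol, 0.05% DDM. Varying inhibitor (2% DMSO) was preincubated 5 min at 25 °C, then ATP was added. Quenched in the linear range with SDS. Molybdate phosphate read-out, normalized to DMSO.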

Assay [6] deals with Escherichia coli. Description: Selectivity ratio of IC50 for Escherichia coli MC4100 LptBFGC to IC50 for Escherichia coli MC4100 His6-tagged LptB.
For assay [7], the system named is Escherichia coli. The experiment in a line: Inhibition of Escherichia coli MC4100 His6-tagged LptB overexpressed in Escherichia coli BL21 (deltaDE3) assessed as inorganic phosphate release after 5 mins by molybdate method. In outline: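 His-tagged LptB, Ni-NTA and size-exclusion purified, at 7 μM in 50 mM Tris-HCl pH 8.0, 500 mM NaCl, 10% glycerol. Varied inhibitor concentrations (DMSO, 2% final) were preincubated 5 min at 25 °C, then ATP was added at 25 °C. Stopped within the linear range with an equal volume of 12% SDS. Phosphate was read by modified molybdate absorbance and normalized to the DMSO control.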

What is called MIC is the lowest concentration found to suppress growth. As to `O=C1NC(=O)c2c1c(-c1ccccc1Cl)cc1c2c2cc(O)c(OCCCN3CCCC3)cc2n1CCO`, the MIC was 100 µM (≈ 53.4 µg/mL) in assay [1] and more than 100 µM in assay [2]. Besides, the inhibition result in assay [3] and in assay [4] was “Active” each time.

In the case of `O=C1NC(=O)c2c1c(-c1ccccc1Br)cc1[nH]c3ccc(O)cc3c21`, the MIC in assay [1] is 12.5 µM (≈ 5.09 µg/mL); in assay [2], more than 100 µM. Moreover, the inhibition result in assay [3] and in assay [4] was “Active” throughout.

On to `CSc1ccccc1-c1cc2[nH]c3ccc(O)cc3c2c2c1C(=O)NC2=O`, for which the MIC in assay [1] was 25 µM (≈ 9.36 µg/mL); in assay [2], more than 100 µM. Also, the inhibition entry in assay [3] and in assay [4] was “Active” throughout.

Consider `O=C1NC(=O)c2c1c(-c1c(Cl)cccc1Cl)cc1[nH]c3ccc(O)cc3c21`, for which the inhibition result in assay [5] and in assay [7] was “Dose-dependent effect” throughout. The MIC in assay [1] was 12.5 µM (≈ 4.97 µg/mL); in assay [2], more than 100 µM. The Ratio IC50 in assay [6] turned out to be 6.

As to `CN(C)CCCOc1cc2c(cc1O)c1c3c(c(-c4ccccc4Cl)cc1n2C)C(=O)NC3=O`, the figures for the MIC in assay [1] and in assay [2] were 25 µM (≈ 11.9 µg/mL) and more than 100 µM, respectively. The inhibition entry in assay [3] and in assay [4] was “Active” throughout.

As for `Cn1c2cc(OCCCN3CCCC3)c(O)cc2c2c3c(c(-c4ccccc4Cl)cc21)C(=O)NC3=O`, the results for the minimal inhibitory concentration (MIC) in assay [1] and in assay [2] were 100 µM (≈ 50.4 µg/mL) and more than 100 µM, respectively. Moreover, the inhibition result in assay [3] and in assay [4] was “Active” in each case.

For the compound `Cn1c2cc(S(=O)(=O)CCCN3CCCC3)c(O)cc2c2c3c(c(-c4ccccc4Cl)cc21)C(=O)NC3=O`, the results for the MIC in assay [1] and in assay [2] were 50 µM (≈ 27.6 µg/mL) and more than 100 µM, respectively. Besides, the inhibition entry in assay [3] and in assay [4] was “Active” in each case.

For the compound `O=C1NC(=O)c2c1c(-c1ccccc1Cl)cc1[nH]c3ccc(O)cc3c21`, the MIC in assay [1] is 25 µM (≈ 9.07 µg/mL); in assay [2] it was more than 100 µM.
